This is a sample that favours compounds with a hit; in the whole collection about 2.6% have one here.
NadD block: inhibitors of Staphylococcus aureus NadD | purified NadD enzyme, colorimetric absorbance read-out | inhibition, % at 20 µM | 360,000 tested, 0.78% active; in the data active means inhibition above about 26%
rCAG binder: binds r(CAG) RNA repeats; r(CAG) RNA repeat, TO-PRO-1 dye displacement fluorescence; inhibition, % at 3 µM; 370,000 tested, 1.3% active; AID 651821;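 active means inhibition above the plate cutoff, the mean of all test compounds on that plate plus 3 SD, cut at about 35% in these data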;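 further: 0% = DMSO alone and 100% = 100 µM mitoxantrone as full dye displacement; higher means more dye released from RNA so lower well fluorescence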
ABHD5 PLIN5 PPI: inhibitors of human ABHD5-perilipin-5 interaction; AID 602281; Split G. princeps luciferase complementation, luminescence, 4 h; inhibition, % at 4 µM; 360,000 tested, 0.78% active; Q00G26+Q8WTS1;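 active means inhibition above the mean inhibition across every tested compound plus 3 SD, cut at about 22% in these data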;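 further: 0% = DMSO only wells and the 100% control is not disclosed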
core dimer inh: blocks dimerization of HCV core protein; TR-FRET GST/Flag-core106 dimerization, 1536-well; 300,000 tested, 0.33% active; inhibition, % at 5 µM;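 active means inhibition above the mean of all tested compounds plus 3 SD, set per screening campaign, cut at about 45% in these data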
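Test system: GST/Flag-tagged HCV core106 proteins; Medium: KF-containing HEPES buffer, pH 7.45, DTT, CHAPS, BSA; Times: compound-protein-antibody incubation 4 h at 22.5 °C; Detection: TR-FRET 671 and 617 nm emission; Benchmarks: wells lacking GST-core106 and wells with excess unlabelled core106.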
Starred values were filed as active, the others as inactive; · = not tested or not shown; ! = a repeat was not active.

SMILES	NadD block	rCAG binder	ABHD5 PLIN5 PPI	core dimer inh
COC(=O)C[C@@H]1CC[C@H](NC(=O)c2ccccc2)[C@@H](CO)O1	·	1	1	·
C/C=C\C=C\C(=O)Nc1cccc(C2=NOC3(C2)C[C@H](C(N)=O)N(C(=O)c2ccccc2C(=O)c2ccccc2)C3)c1 (some centres undefined)	·	·	·	50*
O=CC1=C(N2CCOCC2)/C(=C\c2ccccc2)CC1	3	1	22*	-2
NC(=S)n1[nH]c(-c2ccc([N+](=O)[O-])cc2)c(N=Nc2cccc(Cl)c2)c1=O	93*	18	-21	·
C[C@@H]1CN([C@H](C)CO)C(=O)CCCn2cc(nn2)CO[C@H]1CN(C)S(=O)(=O)c1ccc(Cl)cc1	·	0	·	·
COc1cccc(N=Nc2ccc(O)c3ncccc23)c1	34*	18	2	-11
O=S1(=O)c2c(cccc2N2CCSCC2)Oc2ccccc2CN1Cc1cn(Cc2ccc(Cl)cc2)nn1	·	4	·	·
CN(C)S(=O)(=O)c1cccc(NC(=O)c2cccc(S(=O)(=O)N3CCc4ccccc43)c2)c1	-3	13	-8	·
Oc1ccccc1C(Nc1nccs1)c1ccc2cccnc2c1O (centres undefined)	37*	18	7	-2
Nc1ccc(OCCCc2c(N)nc(N)nc2N)cc1	44*	5	-1	-3
N=c1c(C(=O)NCc2ccc(F)cc2)cc2c(=O)n3ccccc3nc2n1Cc1ccco1	31*	13	20	29
CC1CCCC(C)N1C(=O)Cn1cc(/C=C2/C(=O)Nc3ccccc32)c2ccccc21 (centres undefined)	34*	·	-1	25
OCCNc1ncnc2c1ncn2[C@H]1CN(Cc2ccncc2)C[C@@H](CO)O1	1	1	-4	·
CCOC(=O)C1CCCN(C(=O)Cn2sc3nc(C)cc(C)c3c2=O)C1 (centres undefined)	-1	·	64*	1
O=C(O)c1ccc(CSc2nc(-c3ccc(Cl)cc3)cc(C(F)(F)F)n2)cc1	1	2	13	10
C/C(=N\OCc1nc2ccccc2c(=O)n1/N=C/c1cc([N+](=O)[O-])ccc1O)c1ccccc1	32*	62*	-4	7
CSc1nc(N(C)CCO)c2sc3nc(-c4ccco4)c4c(c3c2n1)CCC4	9	·	3	80*
CCN1CC2([N+](=O)[O-])C=CC(=O)C([N+](=O)[O-])(C1)C2CC(=O)c1ccccc1 (centres undefined)	13	26	-6	54*
CC1Cc2ccccc2N1Cc1nc2cc(Cl)ccc2c(=O)[nH]1 (centres undefined)	23	17	-1	72*
CC(C)Cc1ccc(CN2C(C)C(=O)N(Cc3cn(Cc4ccco4)nn3)CCS2(=O)=O)cc1 (centres undefined)	12	51*	11	·
COCCCNC(=O)CSc1nnc(-c2cccnc2)n1C1CCCCC1	·	-1	·	·
CN(C)CCCN(C(=O)COc1ccc(Cl)cc1)c1nc2cc3c(cc2s1)OCO3	-9	5	23*	-6
O=C(CSc1ccc(Cl)cc1)c1ccco1	3	·	8	49*
CSc1nc2ccc3nc(NC(=O)c4ccc(C)cc4)sc3c2s1	-2	4	-3	1
Cc1c(OCC(=O)NC(Cc2ccc(Cl)cc2)C(=O)O)ccc2c(-c3ccccc3)cc(=O)oc12 (centres undefined)	11	13	-8	4
SMILES	NadD block	rCAG binder	ABHD5 PLIN5 PPI	core dimer inh
CCc1nnc(NS(=O)(=O)c2ccccc2)s1	-1	1	-6	-5
CCOC(=O)C1=C(C(=O)OCC)C2N(Cc3ccc(C#N)cc3)c3ccccc3[C@@]23C[C@@H](C(=O)OC)N(S(=O)(=O)c2ccc(C)cc2)C3=N1 (some centres undefined)	·	16	·	·
COC(=O)C1CN(Cc2ccc(F)cc2)CCS(=O)(=O)N1Cc1ccc(C(F)(F)F)cc1 (centres undefined)	·	-1	·	·
O=S(=O)(O)c1cc(O)ccc1O	-4	-1	-9	3
CCOC(=O)C1CCCN(C(=S)NC(=O)/C=C/c2ccc(F)cc2)C1 (centres undefined)	-1	-5	-3	8
Cc1ccc(C)c(N(CC(=O)N/N=C/c2ccc(-c3ccc([N+](=O)[O-])cc3)o2)S(=O)(=O)c2ccccc2)c1	32*	19	5	52*
O=C(Cn1nnc(-c2ccc(N3CCOCC3)cc2)n1)c1ccccc1	·	8	·	·
O=C(Nc1ccc(F)cc1)C(c1cc2ccccc2o1)N1CCN(c2ccncc2)CC1 (centres undefined)	·	6	8	·
CCC[C@@H](CN1CCC[C@H]1CN1C(N)=NC[C@H]1CC(C)C)N1C[C@@H](Cc2ccccc2)N(CCc2ccc(Cl)c(Cl)c2)C1=N	7	11	23*	·
O=S1(=O)c2c(cccc2N2CCC[C@H]2CO)O[C@H]2CCN1C2	·	4	·	·
N#Cc1cccc(NC(=O)CSc2n[nH]c(=O)[nH]c2=O)c1	0	2	1	0
Cc1ccc2nc(-c3ccc(C#N)cc3)c(Cc3cccc(Cl)c3)n2c1	4	7	0	·
CC1(C)S[C@@H]2[C@H](NC(=O)[C@H](N)c3ccccc3)C(=O)N2[C@H]1C(=O)O	2	58*!	5	0
O=C1NC(=Nc2ccc3ccccc3c2)S/C1=C/c1ccco1	34*	44*	5	43
COc1cccc2cc(C(=O)CS(=O)(=O)c3ccc(Cl)cc3)c(=O)oc12	8	47*	3	-1
O=[N+]([O-])c1ccc(-c2ccc(/C=N/O)o2)cc1	-1	15	1	-1
CC(=O)Nc1ccc(N2C(=O)c3ccc(C(=O)Nc4nnc(SCc5ccc(F)cc5)s4)cc3C2=O)cc1	31*	5	0	34
C#CCOC(=O)CCCNc1ccc([N+](=O)[O-])cc1[N+](=O)[O-]	-2	11	2	48*
COc1cccc(/C=C2/SC(=S)N(CC(=O)NNC(=O)c3ccccc3OC)C2=O)c1	39*	8	-1	2
N#C/C(=C\c1cc([N+](=O)[O-])c(N2CCCCC2)cc1N1CCCCC1)c1nn(-c2ccccc2)c(N)c1C#N	42*	2	0	10
Cc1ccc2c(c1)c(=O)c1c3n2CCN(C(=O)CCl)C3CC1 (centres undefined)	18	22	-9	47*
CCOC(=O)c1c(N)sc2c1CCSC2	14	11	-5	55*
COc1ccc(Cl)cc1NC(=O)c1cc(-c2ccco2)on1	18	18	9	63*
CCC1(CC)NC(=O)N(CC(=O)N2N=C(c3ccc(Cl)cc3)CC2c2ccco2)C1=O (centres undefined)	4	-4	22*	7
CCN1CCN(Cc2ccc(NC(=O)c3ccc(C)c(NC(=O)c4nccn4C)c3)cc2C(F)(F)F)CC1	-5	1	4	-5
CC(=C1SC(=S)NC1=O)c1ccc(Cl)c(O)c1	·	4	·	·
COC(=O)C1=C(C)N(Cc2ccccc2C(F)(F)F)C(=NCc2ccc3c(c2)OCO3)NC1c1cccc(F)c1 (centres undefined)	·	5	·	·
COc1cccc(C(c2c(O)nc(SC)n(C)c2=O)c2c(O)nc(SC)n(C)c2=O)c1	5	3	0	-8
